High-throughput results as filed in PubChem.
In the library only some 11% were active in any assay of this set; here they are far more common.
S1P1 ag pot: S1P1 agonists and agonism potentiators, primary screen, cell-based, primary and confirmation screens, CRE-bla reporter; S1P1 CRE-bla cells, forskolin, beta-lactamase FRET, potentiator mode; S1P1 agonist co-added at EC20, 2 nM; 100% = saturating reference agonist, 0% = basal; activation, % at 9.5 µM; 56,000 compounds, 0.57% hits; AID 449, 2006;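 active = activation above a cutoff set at the mean activation of all tested compounds plus 3 SD, cut at about 54% in these data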;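 note: forskolin at 4 µM as EC80 and the EC20 agonist is SEW2871; 100% = SEW2871 at its EC100 plus forskolin at EC80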
Target sequence (P21453 whole entry, looked up): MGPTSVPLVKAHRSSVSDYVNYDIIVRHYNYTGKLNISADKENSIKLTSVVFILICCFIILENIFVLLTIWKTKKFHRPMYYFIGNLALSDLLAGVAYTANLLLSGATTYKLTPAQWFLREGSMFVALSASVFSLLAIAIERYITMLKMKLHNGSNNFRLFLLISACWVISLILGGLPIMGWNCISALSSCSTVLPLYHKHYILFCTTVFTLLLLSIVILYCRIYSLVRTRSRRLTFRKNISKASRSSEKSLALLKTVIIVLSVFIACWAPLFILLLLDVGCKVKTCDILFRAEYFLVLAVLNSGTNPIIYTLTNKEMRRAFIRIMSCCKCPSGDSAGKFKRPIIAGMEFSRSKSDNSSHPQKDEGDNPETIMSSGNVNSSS
M1 agonist: M1 muscarinic receptor agonists, primary screen, CHO-M1 cells, Fluo-4 calcium, agonist mode; B-score at 10 µM; 64,000 compounds, 3% hits; Fluo-4 calcium fluorescence; active compounds read high;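 active = fluorescence rise, raw or as B-score row- and column-corrected plate score, outside the 99.7% band of its plate's samples, either direction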
M1 antagonist: antagonists of rat M1 muscarinic receptor; CHO-M1 cells, Fluo-4 calcium, ACh EC80 antagonist mode; active compounds read low; B-score at 10 µM; 64,000 compounds, 3.4% hits;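 active = calcium fluorescence response, raw or row-and-column corrected B-score, differing from the plate sample mean either way at a set confidence level, mostly lower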
S1P3 agonist: human S1P3 receptor agonists, primary screen, cell-based, primary and confirmation, NFAT-BLA reporter. Sphingosine 1-phosphate receptor 3 (Homo sapiens), Q99500. S1P3 NFAT-BLA reporter cells, agonism, FRET ratio; relative to 1 µM S1P, basal subtracted. activation, % at 4.5 µM. 60,000 compounds, 0.1% hits. AID 373, 2006;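 active = activation above the screen-wide mean plus 3 SD, cut at about 4.5% in these data, passing the limit was not always enough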
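Material: Human S1P3 NFAT-BLA reporter CHO cells | Incubation: Overnight plating, 4 h compound 37 °C, 2 h substrate RT | Signal: FRET β-lactamase substrate fluorescence, excitation 405 nm, 460/535 nm emission ratio, background-subtracted | Compound: 4.5 µM final, single dose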
D1 allo mod: D1 CRE-luciferase signal change, two-sided – cell-based, HEK293 D1, dopamine EC30, D1 allosteric modulator project, primary screen; D(1A) dopamine receptor (Homo sapiens), P21728; dopamine EC30 potentiation; actives deviate in either direction; B-score at 10 µM; 58,000 compounds, 5.9% hits; AID 641, 2007;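 active = luminescence count or its row- and column-corrected plate score outside the 99.7% band of the plate's sample wells, on either side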
M1 antag conf: rat M1 muscarinic receptor antagonists, confirmation, CHO cells, Fluo-4 calcium, duplicate | shares compounds with M1 antagonist | ACh EC80 antagonism; active compounds read low | calcium response (max-min fluorescence) at 10 µM | 1,700 compounds, 43% hits | AID 677, 2007;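 active = calcium response below the same-plate mean of wells given acetylcholine alone at its 80%-effect dose, minus 3 SD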;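 note: raw fluorescence intensity difference in arbitrary instrument units and not normalized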
mGluR4 antag: human mGluR4 response to M1 antagonist hits, M1 allosteric modulator project, cell-based, antagonist mode, secondary assay 1; shares compounds with M1 antagonist; CHO-mGluR4 calcium flux, Fluo-4 fluorescence, glutamate EC80; active compounds read low; fluorescence response (max-min) at 10 µM; 1,700 compounds, 0.9% hits;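 active = fluorescence response below the plate's average for near-maximal glutamate wells, less 3 SD of those wells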;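 note: raw unnormalized fluorescence span taken in the window right after glutamate addition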
An asterisk follows results filed as active; · = not tested or not shown.

SMILES | S1P1 ag pot | M1 agonist | M1 antagonist | S1P3 agonist | D1 allo mod | M1 antag conf | mGluR4 antag
O=c1c2ccccc2[nH]c(=S)n1CCCN1CCN(C2CCCCC2)CC1 | -6 | 0.24 | -2.3* | -1 | -0.84 | 485* | 232
O=C(c1cnn2ccccc12)N(Cc1ccco1)C1CCCC1 | -8 | -0.077 | -4.6* | 0 | 0.36 | 396* | 243
COc1ccccc1N1CCN(c2cc(=O)n(-c3ccc(Br)cc3)c(=O)[nH]2)CC1 | · | -0.53 | -0.049 | · | -0.059 | · | ·
CCOc1cccc(OCCCNCCCOC)c1 | -23 | 0.41 | -0.04 | -1 | -0.36 | · | ·
CC1(C)CC2CC(C)(CN2c2ncnc3ccccc23)C1 (centres undefined) | 30 | -0.38 | -2.2* | -1 | 0.74 | 516 | 251
O=c1nc2n(c3c4c(sc13)CCC4)CCC2 | -10 | 0.58 | -1.4 | -1 | -0.51 | · | ·
CCOC(=O)C1CCN(C(=O)Nc2ccc3c(c2)nc(C)n3C)CC1 | · | 0.55 | 0.2 | -1 | -0.95 | · | ·
O=C(O)CCC(=O)NC1CCCCC1NC(=O)CCC(=O)O (centres undefined) | 6 | 0.63 | 0.4 | -2 | -0.082 | · | ·
CCN(CC)C(=O)c1cccc(-c2ccc(OC)cc2)c1 | · | -0.6 | -2.2* | · | 0.073 | 622 | 247
C1CCN=C(Nc2nc3c(s2)CCCC3)CC1 | · | 0.86 | -6.4* | · | -1.1 | 468* | 207
CCOC(=O)NC(Nc1cc(C)ccn1)(C(F)(F)F)C(F)(F)F | -39 | -0.51 | -0.0061 | -2 | 0.21 | · | ·
O=C(O)CCc1nnc2n(Cc3ccc(F)cc3)c(=O)c3ccccc3n12 | -12 | 0.099 | 0.0028 | 2 | · | · | ·
COc1cccc2cc(C(=O)N3CCC(C)CC3)c(=O)oc12 | -8 | -0.95 | 0.096 | -1 | 0.87 | · | ·
CCC(C)N(C(=O)COC(=O)Cc1n[nH]c(=O)c2ccccc12)C1CCS(=O)(=O)C1 (centres undefined) | -17 | 0.99 | -3.6* | 0 | 0.17 | 641 | 242
COc1ccc(-n2c(COc3ccccc3)nnc2SCc2ccc(C#N)cc2)cc1 | 12 | -0.079 | -3.3* | 0 | -1.4 | 565 | 252
CCc1nnc2c3cnn(-c4ccc(C)c(C)c4)c3ncn12 | · | 0 | 0.52 | · | · | · | ·
CCN(CC)Cc1cc(CC(C(N)=O)C(N)=O)ccc1OC | 10 | 1.1 | -2.5* | -1 | -0.11 | 672 | 224
COc1cccc(C(=O)Cn2c(=N)n(C)c3ccccc32)c1 | -8 | -0.3 | -5* | -1 | -0.49 | 443* | 258
O=C(Nc1ccc(Cl)cc1)Nc1ccccc1C(=O)NCc1ccco1 | 15 | · | · | 0 | · | · | ·
O=C(c1ccccc1)N1CC(COc2ccccc2)OC(c2cccnc2)O1 (centres undefined) | -14 | -1.2 | -4.3* | 0 | -0.8 | 677 | 246
CCOc1ccc(C2=Nn3c(nnc3-c3ccccn3)SC2)cc1 | 23 | 1.4 | -3.2* | -1 | · | 653 | 234
CCOC(=O)c1c(CN(CC)CC)oc2cc(Br)c(O)cc12 | -46 | -0.43 | -2* | 0 | 2.5 | 679 | 217
CCN1CCc2c(C#N)c(N3CCOCC3)nc(NCc3ccccc3)c2C1 | -26 | -2 | -2.2* | 0 | 0.93 | 572 | 195
Cc1cc(C(=O)N(C)Cc2ccc(Br)cc2)no1 | 9 | -0.014 | -7.8* | 0 | 0.022 | 647 | 241
COc1cccc(CNC(=O)CCn2c(=O)oc3ccccc32)c1 | -16 | -0.32 | -3.5* | -2 | 0.19 | 538 | 253
SMILES | S1P1 ag pot | M1 agonist | M1 antagonist | S1P3 agonist | D1 allo mod | M1 antag conf | mGluR4 antag
CCOC(=O)C(C(=O)OCC)C(CC(=O)C1CC1)c1ccccc1 (centres undefined) | -7 | 0.92 | 0.84 | -2 | -0.0028 | · | ·
O=C(O)CSCCC(=O)Nc1ccc(F)cc1 | · | -0.04 | -0.7 | · | -1.9 | · | ·
Cc1ccc(C(C(=O)NC2CCCC2)N(Cc2cccnc2)C(=O)c2snc(C(N)=O)c2N)o1 (centres undefined) | -19 | -0.028 | -0.32* | -1 | 0.0015 | 600 | 221
c1ccc(CNc2ccc3c(c2)ncn3C2CCCCC2)nc1 | -12 | 0.82 | -4.9* | 0 | -0.52 | 622 | 251
CC1(C)Cc2c(c(N3CCOCC3)nc3sc(C#N)c(N)c23)CS1 | 0 | 0.24 | 0.17 | -2 | 1.7 | · | ·
Cc1c(C(=O)OCC(=O)c2c(N)n(CC(C)C)c(=O)n(C)c2=O)oc2ccccc12 | 27 | · | · | 0 | · | · | ·
CC(=O)C1C(c2ccccc2OC(F)F)NC(=O)NC1(O)C(F)(F)F (centres undefined) | -24 | -0.11 | -0.22 | 0 | · | · | ·
Cc1cccc(OCc2nnc(SCc3cc(=O)n4cc(Br)ccc4n3)o2)c1 | -5 | 2 | -3* | -3 | 0.014 | 564 | 233
Cn1c(=O)c2c(nc(N3CCNCC3)n2Cc2cccc3ccccc23)n(C)c1=O | 1 | -0.95 | 0.15 | 0 | 0.21 | · | ·
COc1cccc(NC(=O)N2CCCC2C(=O)NC2CC2)c1 (centres undefined) | -4 | -0.3 | 0.023 | -1 | -1.5 | · | ·
Cc1cc(NC(=O)CSc2nnc(C)c(=O)[nH]2)no1 | 10 | 0.25 | -2.3* | -2 | 0.085 | 676 | 240
CCOC(=O)CC1C(=O)NCCN1C(=O)Nc1ccccc1 (centres undefined) | 20 | 0 | -2.2* | -1 | 0.41 | 640 | 261
Oc1[nH]c2ccccc2c1C1=NCCCC1 | -20 | -0.0055 | -0.19 | -1 | 0.0021 | · | ·
Cc1sc2nc(CN3CCOCC3)nc(Oc3ccc(NC(=O)c4ccco4)cc3)c2c1C | -15 | -0.25 | -0.11 | 0 | 0.78 | · | ·
CC(OC(=O)c1ccco1)C(=O)NC1CCCCC1 (centres undefined) | -12 | -0.15 | -1.2 | 0 | -0.78 | · | ·
CCOC(=O)CSc1nnc(CNC(=O)c2ccco2)n1C | 4 | 0.5 | -0.14 | 0 | -1.1 | · | ·
CN1CCN(c2nc(NCCOC34CC5CC(CC(C5)C3)C4)nc(OCC(F)(F)F)n2)CC1 | 4 | -1.1 | -6.2* | -1 | -0.3 | 484* | 190
Cn1c(CCN2CCOCC2)nc2cc(NC(=O)COc3ccccc3)ccc21 | 6 | -0.2 | -3.7* | 0 | -0.75 | 581 | 174
